ChEMBL document CHEMBL5724801, “EUbOPEN Chemogenomics Library - Multiplex” (2024)
Values joined by “and” are separate entries in the source; they are usually repeats but may differ in a detail not shown here. Identical values can stand only once.

Test system: U2OS
Experiment: Multiplex assay against U2OS
Assay type: toxicity, cell-based
Details: human
Method in brief: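 Values for tubulin, mitochondrial-mass and membrane-permeability phenotypes are per cents of cells with healthy nuclei. These cells were identified by CellPathfinder machine-learning gating of live cells that had been stained at seeding with Hoechst33342, BioTracker Green Microtubule Cytoskeleton Dye, MitoTracker Red and Annexin V Alexa Fluor 680 and imaged on a CQ1 microscope at 37°C and 5% CO2 after compound addition. The gating first set Hoechst high-intensity objects apart from normal cells, then split normal cells into healthy, pyknosed or fragmented nuclei, and pyknosed cells into mitotic or apoptotic.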

[1] = 12 h, 1 µM, compound concentration 1 uM
[2] = 12 h, 10 µM, compound concentration 10 uM
[3] = 24 h, 1 µM, compound concentration 1 uM
[4] = 24 h, 10 µM, compound concentration 10 uM
[5] = 48 h, 1 µM, compound concentration 1 uM
[6] = 48 h, 10 µM, compound concentration 10 uM

SMILES: CN1C[C@H](C(=O)N[C@]2(C)O[C@@]3(O)[C@@H]4CCCN4C(=O)[C@H](Cc4ccccc4)N3C2=O)C[C@@H]2c3cccc4[nH]cc(c34)C[C@H]21.CS(=O)(=O)O [DIHYDROERGOTAMINE MESYLATE]
- Population Apoptotic (%) [1]: 82% and 84%
- Population Fragmented Nuclei (%) [1]: 24% and 23%
- Population Healthy Nuclei (%) [1]: 65% and 63%
- Population Hoechst High Intensity Objects (%) [1]: 1%
- Population Membrane Permeable-Phenotype (%) [1]: 6% and 14%
- Population Mitochondria Different-Phenotype (%) [1]: 2% and 1%
- Population Mitotic Cells (%) [1]: 17% and 15%
- Population Normal (%) [1]: 98%
- Population Pyknosed Nuclei (%) [1]: 10% and 13%
- Population Tubulin-Different-Phenotype (%) [1]: 2% and 7%
- Total Cell Count [1]: 233 and 101
- Population Apoptotic (%) [2]: 71% and 100%
- Population Fragmented Nuclei (%) [2]: 19%
- Population Healthy Nuclei (%) [2]: 73% and 77%
- Population Hoechst High Intensity Objects (%) [2]: 2% and 1%
- Population Membrane Permeable-Phenotype (%) [2]: 5%
- Population Mitochondria Different-Phenotype (%) [2]: 1% and 0%
- Population Normal (%) [2]: 97% and 98%
- Population Pyknosed Nuclei (%) [2]: 7% and 2%
- Population Tubulin-Different-Phenotype (%) [2]: 3% and 0%
- Total Cell Count [2]: 298 and 144
- Population Apoptotic (%) [3]: 89% and 100%
- Population Fragmented Nuclei (%) [3]: 23% and 21%
- Population Healthy Nuclei (%) [3]: 67% and 65%
- Population Hoechst High Intensity Objects (%) [3]: 0% and 1%
- Population Membrane Permeable-Phenotype (%) [3]: 2% and 8%
- Population Mitochondria Different-Phenotype (%) [3]: 0% and 2%
- Population Mitotic Cells (%) [3]: 10% and 0%
- Population Normal (%) [3]: 99% and 98%
- Population Pyknosed Nuclei (%) [3]: 9% and 13%
- Population Tubulin-Different-Phenotype (%) [3]: 2% and 4%
- Total Cell Count [3]: 307 and 132
- Population Apoptotic (%) [4]: 88% and 92%
- Population Fragmented Nuclei (%) [4]: 18% and 16%
- Population Healthy Nuclei (%) [4]: 73% and 75%
- Population Hoechst High Intensity Objects (%) [4]: 1%
- Population Membrane Permeable-Phenotype (%) [4]: 4%
- Population Mitochondria Different-Phenotype (%) [4]: 2%
- Population Mitotic Cells (%) [4]: 11% and 7%
- Population Normal (%) [4]: 98%
- Population Pyknosed Nuclei (%) [4]: 8%
- Population Tubulin-Different-Phenotype (%) [4]: 2% and 1%
- Total Cell Count [4]: 337 and 163
- Population Apoptotic (%) [5]: 80% and 90%
- Population Fragmented Nuclei (%) [5]: 14% and 11%
- Population Healthy Nuclei (%) [5]: 78% and 76%
- Population Hoechst High Intensity Objects (%) [5]: 2% and 1%
- Population Membrane Permeable-Phenotype (%) [5]: 2% and 6%
- Population Mitochondria Different-Phenotype (%) [5]: 2%
- Population Mitotic Cells (%) [5]: 19% and 10%
- Population Normal (%) [5]: 97% and 98%
- Population Pyknosed Nuclei (%) [5]: 7% and 11%
- Population Tubulin-Different-Phenotype (%) [5]: 1% and 4%
- Total Cell Count [5]: 427 and 173
- Population Apoptotic (%) [6]: 95% and 100%
- Population Fragmented Nuclei (%) [6]: 14% and 19%
- Population Healthy Nuclei (%) [6]: 75% and 72%
- Population Hoechst High Intensity Objects (%) [6]: 3%
- Population Membrane Permeable-Phenotype (%) [6]: 7% and 3%
- Population Mitochondria Different-Phenotype (%) [6]: 3% and 1%
- Population Mitotic Cells (%) [6]: 4% and 0%
- Population Normal (%) [6]: 96%
- Population Pyknosed Nuclei (%) [6]: 9% and 8%
- Population Tubulin-Different-Phenotype (%) [6]: 3% and 2%
- Total Cell Count [6]: 452 and 217

SMILES: CN1CCN(c2nc3cc(C(F)(F)F)ccc3n3cccc23)CC1.O=C(O)/C=C\C(=O)O.O=C(O)/C=C\C(=O)O
- Population Apoptotic (%) [1]: 77% and 100%
- Population Fragmented Nuclei (%) [1]: 17% and 18%
- Population Healthy Nuclei (%) [1]: 75% and 73%
- Population Hoechst High Intensity Objects (%) [1]: 1% and 0%
- Population Membrane Permeable-Phenotype (%) [1]: 4% and 8%
- Population Mitochondria Different-Phenotype (%) [1]: 0% and 2%
- Population Mitotic Cells (%) [1]: 22% and 0%
- Population Normal (%) [1]: 98% and 99%
- Population Pyknosed Nuclei (%) [1]: 6% and 8%
- Population Tubulin-Different-Phenotype (%) [1]: 1% and 3%
- Total Cell Count [1]: 266 and 111
- Population Apoptotic (%) [2]: 66% and 88%
- Population Fragmented Nuclei (%) [2]: 31% and 25%
- Population Healthy Nuclei (%) [2]: 53% and 68%
- Population Hoechst High Intensity Objects (%) [2]: 1% and 2%
- Population Membrane Permeable-Phenotype (%) [2]: 18% and 13%
- Population Mitochondria Different-Phenotype (%) [2]: 45% and 41%
- Population Mitotic Cells (%) [2]: 33% and 11%
- Population Normal (%) [2]: 98% and 97%
- Population Pyknosed Nuclei (%) [2]: 15% and 6%
- Population Tubulin-Different-Phenotype (%) [2]: 19% and 21%
- Total Cell Count [2]: 218 and 135
- Population Apoptotic (%) [3]: 85% and 92%
- Population Fragmented Nuclei (%) [3]: 17% and 13%
- Population Healthy Nuclei (%) [3]: 73% and 77%
- Population Hoechst High Intensity Objects (%) [3]: 2% and 0%
- Population Membrane Permeable-Phenotype (%) [3]: 5% and 8%
- Population Mitochondria Different-Phenotype (%) [3]: 1% and 4%
- Population Mitotic Cells (%) [3]: 14% and 7%
- Population Normal (%) [3]: 97% and 99%
- Population Pyknosed Nuclei (%) [3]: 9%
- Population Tubulin-Different-Phenotype (%) [3]: 3% and 4%
- Total Cell Count [3]: 300 and 136
- Population Apoptotic (%) [4]: 76% and 78%
- Population Fragmented Nuclei (%) [4]: 31% and 19%
- Population Healthy Nuclei (%) [4]: 57% and 71%
- Population Hoechst High Intensity Objects (%) [4]: 3%
- Population Membrane Permeable-Phenotype (%) [4]: 16% and 17%
- Population Mitochondria Different-Phenotype (%) [4]: 41% and 36%
- Population Mitotic Cells (%) [4]: 24% and 21%
- Population Normal (%) [4]: 96%
- Population Pyknosed Nuclei (%) [4]: 10% and 9%
- Population Tubulin-Different-Phenotype (%) [4]: 14% and 16%
- Total Cell Count [4]: 244 and 156
- Population Apoptotic (%) [5]: 87% and 85%
- Population Fragmented Nuclei (%) [5]: 14% and 17%
- Population Healthy Nuclei (%) [5]: 77% and 75%
- Population Hoechst High Intensity Objects (%) [5]: 2% and 1%
- Population Membrane Permeable-Phenotype (%) [5]: 4% and 6%
- Population Mitochondria Different-Phenotype (%) [5]: 0% and 5%
- Population Mitotic Cells (%) [5]: 12% and 14%
- Population Normal (%) [5]: 97% and 98%
- Population Pyknosed Nuclei (%) [5]: 7%
- Population Tubulin-Different-Phenotype (%) [5]: 2% and 3%
- Total Cell Count [5]: 447 and 187
- Population Apoptotic (%) [6]: 78% and 81%
- Population Fragmented Nuclei (%) [6]: 31% and 21%
- Population Healthy Nuclei (%) [6]: 52% and 67%
- Population Hoechst High Intensity Objects (%) [6]: 4% and 3%
- Population Membrane Permeable-Phenotype (%) [6]: 16% and 10%
- Population Mitochondria Different-Phenotype (%) [6]: 17% and 16%
- Population Mitotic Cells (%) [6]: 21% and 18%
- Population Normal (%) [6]: 95% and 96%
- Population Pyknosed Nuclei (%) [6]: 16% and 11%
- Population Tubulin-Different-Phenotype (%) [6]: 12% and 9%
- Total Cell Count [6]: 299 and 202
